Measured values as given in ChEMBL document CHEMBL5705889, “Novel mutant-selective EGFR kinase inhibitors against EGFR T790M” (Nature, 2009).
The source made the active and inactive calls. The rule behind the calls is not given here.

Tests used:
eIF-2-alpha kinase GCN2 = eIF-2-alpha kinase GCN2 (Homo sapiens, UniProt Q9P2K8); experiment: Binding affinity to GCN2 (unknown origin) assessed as dissociation constant
Mus musculus [1] = experiment: Invivo antitumor activity in transgenic mouse harboring EGFR L858R/T790M mutant assessed as increase in fibrosis at 25 mg/kg administered via gavage for 2 weeks by H&E staining based analysis; assay type: functional, organism-based
In short: (§1)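 EGFR-TL (L858R/T790M) or exon19 deletion-T790M (TD) inducible bitransgenic mice dosed by oral gavage daily at 25 mg/kg; vehicle 10% 1-methyl-2-pyrrolidinone:90% PEG-300. Tumors followed by MRI; lung histology by standard protocols.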

[2] = AUC(0 to infinity) in mouse at 10 mg/kg, po administered as single dose; assay type: ADME, organism-based; conditions: in vivo
Mus musculus [3] = experiment: Invivo antitumor activity in transgenic mouse harboring EGFR del19/T790M mutant assessed as remodelling/scarring at 25 mg/kg administered via gavage for 2 weeks by H&E staining based analysis; assay type: functional, organism-based; in short: as §1
BaF3 [4] = experiment: cells; assay type: functional, cell-based; conditions: Mus musculus, BaF3, 72 h
[5] = MRT in mouse at 1 mg/kg, iv administered as single dose; assay type: ADME, organism-based; conditions: in vivo
[6] = Drug concentration in mouse plasma at 10 mg/kg, po administered as single dose and measured after 0.25 hrs; assay type: ADME, organism-based
cells [7] = assay type: functional, cell-based; conditions: Homo sapiens, NCI-H1819, 72 h
[8] = Drug concentration in mouse plasma at 10 mg/kg, po administered as single dose and measured after 4 hrs; assay type: ADME, organism-based
Mus musculus [9] = experiment: In vivo inhibition of EGFR phosphorylation in transgenic mouse harboring EGFR L858R/T790M mutant at 2.5 to 25 mg/kg administered as two doses separated by 16 hours by immunoblot analysis; assay type: functional, organism-based; conditions: dose 2.5-25 mg/kg
Mus musculus [10] = experiment: In vivo antitumor activity in transgenic mouse harboring EGFR L858R/T790M mutant assessed as tumor regression at 25 mg/kg, administered via gavage for 2 weeks; assay type: functional, organism-based
In short: (§2)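 Inducible bitransgenic mice carrying EGFR T790M/L858R or exon19 deletion-T790M were dosed by daily gavage at 25mg/kg. The vehicle was 10% 1-methyl-2-pyrrolidinone:90% PEG-300, and the control group received vehicle alone. Tumor response was followed by MRI scanning.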

BaF3 [11] = experiment: Prevention of EGFR T790M mutant development in mouse BaF3 cells harboring delE746_A750 mutant assessed as reduction in resistant clones with T790M mutant at 0.001 to 1 uM; assay type: functional, cell-based; conditions: dose 0.001-1 µM
In short: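 Ba/F3 cells with EGFR L858R or delE746_A750 mutagenized with N-ethyl-N-nitrosourea, then expanded in 100 nM or 1 μM inhibitor; resistant clones isolated and characterized for EGFR T790M.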

BaF3 [12] = experiment: cells; assay type: functional, cell-based; conditions: Mus musculus, BaF3, 72 h; remark: listed apart in the source
[13] = AUC(0 to infinity) in mouse at 1 mg/kg, iv administered as single dose; assay type: ADME, organism-based; conditions: in vivo
[14] = target: Epidermal growth factor receptor (Homo sapiens, UniProt P00533); experiment: Inhibition of EGFR phosphorylation in human PC9 Gefitinib-resistant (GR) cells at 0.01 to 1 uM incubated for 16 hrs by immunoblot analysis; assay type: cell-based; conditions: PC9 Gefitinib-resistant (GR) cell, dose 0.01-1 µM
[15] = Drug concentration in mouse plasma at 1 mg/kg, iv administered as single dose and measured after 1 hrs; assay type: ADME, organism-based
[16] = Drug concentration in mouse plasma at 10 mg/kg, po administered as single dose and measured after 2 hrs; assay type: ADME, organism-based
Mus musculus [17] = experiment: In vivo antitumor activity in transgenic mouse harboring EGFR delE746_A750/T790M mutant assessed as increase in TUNEL positive cells at 25 mg/kg administered via gavage for 2 weeks by immunohistochemical analysis; assay type: functional, organism-based
In short: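 Transgenic EGFR T790M mutant mice were given daily gavage at 25mg/kg in 10% 1-methyl-2-pyrrolidinone:90% PEG-300 vehicle, alongside vehicle-alone controls. Tumor tissue was immunostained by standard protocols, and TUNEL-positive and Ki67-positive cells were counted.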

[18] = AUC(0 to t) in mouse at 10 mg/kg, po administered as single dose; assay type: ADME, organism-based; conditions: in vivo
Mus musculus [19] = experiment: Invivo antitumor activity in transgenic mouse harboring EGFR del19/T790M mutant assessed as reduction in small residual nodules in tumor at 25 mg/kg administered via gavage for 2 weeks by H&E staining based analysis; assay type: functional, organism-based; in short: as §1
Mus musculus [20] = experiment: In vivo inhibition of AKT phosphorylation in transgenic mouse harboring EGFR del E746_A750/T790M mutant at 2.5 to 25 mg/kg administered as two doses separated by 16 hours by immunoblot analysis; assay type: functional, organism-based; conditions: dose 2.5-25 mg/kg
[21] = target: Cyclin-G-associated kinase (Homo sapiens, UniProt O14976); experiment: Binding affinity to GAK (unknown origin) assessed as dissociation constant
cells [22] = assay type: functional, cell-based; conditions: Homo sapiens, Gefitinib-resistant PC9, 72 h
Mus musculus [23] = experiment: In vivo inhibition of EGFR phosphorylation in transgenic mouse harboring EGFR del E746_A750/T790M mutant at 2.5 to 25 mg/kg administered as two doses separated by 16 hours by immunoblot analysis; assay type: functional, organism-based; conditions: dose 2.5-25 mg/kg
In short: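 Transgenic mice gavaged with compound in 10% 1-methyl-2-pyrrolidinone:90% PEG-300 vehicle; phosphorylation assessed in tissue by immunoblotting per standard protocols.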

[24] = target: Tyrosine-protein kinase ITK/TSK (Homo sapiens, UniProt Q08881); experiment: Binding affinity to ITK (unknown origin) assessed as dissociation constant
BaF3 [25] = experiment: cells; assay type: functional, cell-based; conditions: Mus musculus, BaF3, 72 h; remark: listed apart in the source
BaF3 [26] = experiment: cells; assay type: functional, cell-based; conditions: Mus musculus, BaF3, 72 h; remark: listed apart in the source
[27] = Toxicity in mouse harboring EGFR del E746_A750/T790M mutant assessed as effect on body weight at 25 mg/kg administered via gavage for 2 weeks; assay type: organism-based; conditions: in vivo, po, 336 h
In short: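 Inducible bitransgenic tumor mice gavaged daily, 25 mg/kg, vehicle NMP (10% 1-methyl-2-pyrrolidinone, 90% PEG-300), compared against vehicle-treated mice; weight, serum creatine and total white blood cell count monitored during the study.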

Mus musculus [28] = experiment: In vivo antitumor activity in transgenic mouse harboring EGFR Del19/T790M mutant assessed as tumor regression at 25 mg/kg, administered via gavage for 2 weeks; assay type: functional, organism-based; in short: as §2
Mus musculus [29] = experiment: Invivo antitumor activity in transgenic mouse harboring EGFR L858R/T790M mutant assessed as decrease in cellularity at 25 mg/kg administered via gavage for 2 weeks by H&E staining based analysis; assay type: functional, organism-based; in short: as §1
[30] = target: RAC-alpha serine/threonine-protein kinase (Homo sapiens) (UniProt P31749); experiment: Inhibition of AKT phosphorylation in human NCI-H1975 cells at 0.01 to 1 uM incubated for 16 hrs by immunoblot analysis; assay type: cell-based; conditions: dose 0.01-1 µM
[31] = C0 in mouse at 1 mg/kg, iv administered as single dose; assay type: ADME, organism-based; conditions: in vivo
[32] = Half-life in mouse at 1 mg/kg, iv administered as single dose; assay type: ADME, organism-based; conditions: in vivo
[33] = target: ALK tyrosine kinase receptor (Homo sapiens, UniProt Q9UM73); experiment: Binding affinity of ALK (unknown origin) assessed as dissociation constant
Chain of ALK tyrosine kinase receptor (Q9UM73 whole entry): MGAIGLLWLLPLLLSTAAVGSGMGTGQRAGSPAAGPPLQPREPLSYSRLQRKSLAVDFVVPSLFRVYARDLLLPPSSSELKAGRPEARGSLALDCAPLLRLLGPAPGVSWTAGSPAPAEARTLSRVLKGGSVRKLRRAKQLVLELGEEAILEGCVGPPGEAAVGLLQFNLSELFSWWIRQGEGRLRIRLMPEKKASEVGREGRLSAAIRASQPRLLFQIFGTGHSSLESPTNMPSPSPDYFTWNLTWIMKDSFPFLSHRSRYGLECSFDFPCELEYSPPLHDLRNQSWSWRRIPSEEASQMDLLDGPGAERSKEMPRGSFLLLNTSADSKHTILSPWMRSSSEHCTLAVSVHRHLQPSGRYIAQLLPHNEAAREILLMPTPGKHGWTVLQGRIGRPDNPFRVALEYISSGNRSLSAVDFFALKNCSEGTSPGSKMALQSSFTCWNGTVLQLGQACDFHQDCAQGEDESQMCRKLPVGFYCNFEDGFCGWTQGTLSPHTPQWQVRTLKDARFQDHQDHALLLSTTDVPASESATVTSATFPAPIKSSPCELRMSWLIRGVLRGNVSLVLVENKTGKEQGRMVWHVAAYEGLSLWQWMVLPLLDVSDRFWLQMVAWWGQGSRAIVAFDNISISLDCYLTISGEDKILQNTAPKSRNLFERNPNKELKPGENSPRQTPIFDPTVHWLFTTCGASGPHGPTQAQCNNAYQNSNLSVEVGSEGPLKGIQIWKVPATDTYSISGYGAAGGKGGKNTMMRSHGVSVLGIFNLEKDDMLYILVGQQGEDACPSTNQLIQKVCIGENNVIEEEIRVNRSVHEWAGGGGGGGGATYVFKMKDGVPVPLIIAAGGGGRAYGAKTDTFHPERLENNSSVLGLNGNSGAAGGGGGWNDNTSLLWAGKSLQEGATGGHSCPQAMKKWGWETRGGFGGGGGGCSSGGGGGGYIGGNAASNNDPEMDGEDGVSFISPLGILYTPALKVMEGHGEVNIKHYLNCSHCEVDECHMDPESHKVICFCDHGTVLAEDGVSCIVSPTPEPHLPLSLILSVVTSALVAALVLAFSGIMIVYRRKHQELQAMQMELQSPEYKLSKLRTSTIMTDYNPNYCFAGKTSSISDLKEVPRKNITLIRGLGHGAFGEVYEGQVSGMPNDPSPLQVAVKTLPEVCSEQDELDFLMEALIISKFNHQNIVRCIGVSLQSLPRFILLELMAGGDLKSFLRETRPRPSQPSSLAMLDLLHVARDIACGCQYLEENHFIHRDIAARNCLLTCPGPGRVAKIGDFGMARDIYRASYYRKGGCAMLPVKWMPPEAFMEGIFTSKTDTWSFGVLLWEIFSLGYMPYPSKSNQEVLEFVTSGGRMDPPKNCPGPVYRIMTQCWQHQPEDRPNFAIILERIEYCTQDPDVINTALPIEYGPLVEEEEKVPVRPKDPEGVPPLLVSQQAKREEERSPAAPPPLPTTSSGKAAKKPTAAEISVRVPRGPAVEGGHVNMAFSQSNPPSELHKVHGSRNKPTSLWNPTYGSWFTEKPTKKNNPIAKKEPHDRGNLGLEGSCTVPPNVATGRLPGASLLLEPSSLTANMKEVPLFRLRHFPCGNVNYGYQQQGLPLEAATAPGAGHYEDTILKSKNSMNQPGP

Chain of RAC-alpha serine/threonine-protein kinase (Homo sapiens) (P31749 whole entry): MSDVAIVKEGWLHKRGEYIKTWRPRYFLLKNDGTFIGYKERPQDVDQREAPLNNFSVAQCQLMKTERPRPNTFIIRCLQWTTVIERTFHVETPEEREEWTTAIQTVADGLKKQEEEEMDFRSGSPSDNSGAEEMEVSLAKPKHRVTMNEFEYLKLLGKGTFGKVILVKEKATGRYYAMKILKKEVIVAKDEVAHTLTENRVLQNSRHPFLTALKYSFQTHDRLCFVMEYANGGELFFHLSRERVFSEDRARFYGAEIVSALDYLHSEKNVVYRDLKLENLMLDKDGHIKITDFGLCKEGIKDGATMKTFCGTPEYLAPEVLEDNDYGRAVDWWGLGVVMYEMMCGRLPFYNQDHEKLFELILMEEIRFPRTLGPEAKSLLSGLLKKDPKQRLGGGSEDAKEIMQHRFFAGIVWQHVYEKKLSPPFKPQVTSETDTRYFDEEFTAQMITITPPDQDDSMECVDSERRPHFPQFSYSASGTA
Chain of Cyclin-G-associated kinase (O14976 whole entry): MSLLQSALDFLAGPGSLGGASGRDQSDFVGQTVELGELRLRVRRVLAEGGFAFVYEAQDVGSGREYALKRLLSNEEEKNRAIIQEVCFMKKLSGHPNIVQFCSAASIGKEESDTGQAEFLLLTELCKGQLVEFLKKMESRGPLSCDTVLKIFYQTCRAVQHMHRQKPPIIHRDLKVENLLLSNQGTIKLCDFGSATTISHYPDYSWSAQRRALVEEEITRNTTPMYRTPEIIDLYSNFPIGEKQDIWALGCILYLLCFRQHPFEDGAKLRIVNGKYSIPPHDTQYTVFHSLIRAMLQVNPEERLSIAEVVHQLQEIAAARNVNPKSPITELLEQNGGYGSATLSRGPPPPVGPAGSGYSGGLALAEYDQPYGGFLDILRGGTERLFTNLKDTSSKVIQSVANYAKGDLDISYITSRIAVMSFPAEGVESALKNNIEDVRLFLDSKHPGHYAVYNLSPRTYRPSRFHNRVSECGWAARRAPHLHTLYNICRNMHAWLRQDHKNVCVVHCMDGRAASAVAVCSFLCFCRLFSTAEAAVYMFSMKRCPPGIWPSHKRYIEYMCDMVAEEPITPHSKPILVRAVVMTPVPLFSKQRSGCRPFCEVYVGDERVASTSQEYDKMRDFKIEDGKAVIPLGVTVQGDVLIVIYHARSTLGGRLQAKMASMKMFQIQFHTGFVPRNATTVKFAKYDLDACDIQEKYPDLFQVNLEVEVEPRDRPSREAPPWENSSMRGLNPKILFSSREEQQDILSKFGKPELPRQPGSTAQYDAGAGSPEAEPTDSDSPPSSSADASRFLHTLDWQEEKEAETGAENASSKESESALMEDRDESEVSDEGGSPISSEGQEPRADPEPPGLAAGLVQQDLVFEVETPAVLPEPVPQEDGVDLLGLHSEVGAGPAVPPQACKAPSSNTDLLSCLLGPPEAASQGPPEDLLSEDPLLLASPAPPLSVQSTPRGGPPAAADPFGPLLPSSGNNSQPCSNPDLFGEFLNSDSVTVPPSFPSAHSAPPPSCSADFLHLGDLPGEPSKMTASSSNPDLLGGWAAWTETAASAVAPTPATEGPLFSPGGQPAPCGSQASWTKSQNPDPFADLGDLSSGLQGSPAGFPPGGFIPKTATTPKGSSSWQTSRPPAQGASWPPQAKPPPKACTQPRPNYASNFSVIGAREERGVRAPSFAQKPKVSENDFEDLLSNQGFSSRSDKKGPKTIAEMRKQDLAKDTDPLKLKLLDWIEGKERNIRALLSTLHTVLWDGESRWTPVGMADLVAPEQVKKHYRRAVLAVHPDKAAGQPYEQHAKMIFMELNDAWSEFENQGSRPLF
Chain of Tyrosine-protein kinase ITK/TSK (Q08881 whole entry): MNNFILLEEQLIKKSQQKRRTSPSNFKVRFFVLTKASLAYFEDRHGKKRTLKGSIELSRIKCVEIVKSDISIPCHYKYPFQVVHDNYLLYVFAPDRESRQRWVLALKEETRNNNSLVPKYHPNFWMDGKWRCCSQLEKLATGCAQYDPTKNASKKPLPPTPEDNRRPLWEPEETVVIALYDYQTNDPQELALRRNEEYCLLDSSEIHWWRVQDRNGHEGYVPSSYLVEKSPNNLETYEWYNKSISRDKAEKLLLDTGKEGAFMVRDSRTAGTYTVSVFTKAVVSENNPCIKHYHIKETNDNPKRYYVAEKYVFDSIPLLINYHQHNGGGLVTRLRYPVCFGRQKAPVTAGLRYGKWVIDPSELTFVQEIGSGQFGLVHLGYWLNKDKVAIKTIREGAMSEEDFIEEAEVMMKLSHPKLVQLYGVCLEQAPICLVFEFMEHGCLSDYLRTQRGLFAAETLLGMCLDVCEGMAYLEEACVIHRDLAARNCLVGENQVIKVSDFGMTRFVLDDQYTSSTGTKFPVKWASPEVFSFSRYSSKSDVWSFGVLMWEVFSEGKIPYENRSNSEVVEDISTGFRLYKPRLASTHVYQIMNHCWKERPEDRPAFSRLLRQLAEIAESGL

C=CC(=O)Nc1cccc(Oc2nc(Nc3ccc(N4CCN(C)CC4)cc3OC)ncc2Cl)c1
Kd (eIF-2-alpha kinase GCN2): 140 nM
Activity (Mus musculus [1]): Active
AUC(0-inf) [2]: 2400 ng·h/mL
Activity (Mus musculus [3]): Active
IC50 (BaF3 [4]): 157 nM
MRT [5]: 1.51 h
concentration at 0.25 h [6]: 429 ng/mL
IC50 (cells [7]): 924 nM
concentration at 4 h [8]: 214 ng/mL
inhibition (Mus musculus [9]): Active
Activity (Mus musculus [10]): Active
Activity (BaF3 [11]): Active
IC50 (BaF3 [12]): > 3300 nM
AUC(0-inf) [13]: 976 ng·h/mL
inhibition [14]: Active
concentration at 1 h [15]: 228 ng/mL
concentration at 2 h [16]: 422 ng/mL
Activity (Mus musculus [17]): Active
AUC(0-t) [18]: 2390 ng·h/mL
Activity (Mus musculus [19]): Active
inhibition (Mus musculus [20]): Active
Kd [21]: 91 nM
IC50 (cells [22]): 47 nM
inhibition (Mus musculus [23]): Active
Kd [24]: 43 nM
IC50 (BaF3 [25]): 2 nM
IC50 (BaF3 [26]): 35 nM
Activity [27]: Non-Toxic
Activity (Mus musculus [28]): Active
Activity (Mus musculus [29]): Active
inhibition [30]: Active
C0 [31]: 1480 ng/mL
half-life [32]: 1.76 h
Kd [33]: 300 nM
